From ChEMBL document CHEMBL1147383, “Use of alkenylresorcinols from Ononis speciosa as synthetic precursors of compounds with potential biological activity” (J Nat Prod, 1993)
Calls of active or inactive are those of the source. The rule behind the calls is not given here.

Columns and labels:
Micrococcus luteus = experiment: Antibacterial activity against Micrococcus lysodeikticus at 200 ug/disk after 18 hrs by disk diffusion assay; type: functional; conditions: read-out: Diameter of inhibition zone
In short: (§1)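 Disk diffusion. Gram-positive strains were grown in brain-heart agar and incubated at 28°. BHA plates were seeded with 0.1 ml of 8-h cultures. 6-mm paper disks were loaded with 100 or 200 µg of compound. Plates were held at 4° for 1 h for diffusion, then incubated. Growth-inhibition halo diameter (mm) was read at 18 h.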

Niallia circulans [1] = experiment: Antibacterial activity against Bacillus circulans at 100 ug/disk after 18 hrs by disk diffusion assay; type: functional; conditions: for zone of inhibition at 100 µg/disc: read-out: Diameter of inhibition zone; in short: as §1
Priestia megaterium [2] = experiment: Antibacterial activity against Bacillus megaterium at 100 ug/disk after 18 hrs by disk diffusion assay; type: functional; in short: as §1
Bacillus licheniformis [3] = experiment: Antibacterial activity against Bacillus licheniformis CECT20 at 200 ug/disk after 18 hrs by disk diffusion assay; type: functional; conditions: read-out: Diameter of inhibition zone; in short: as §1
Priestia megaterium [4] = experiment: Antibacterial activity against Bacillus megaterium at 200 ug/disk after 18 hrs by disk diffusion assay; type: functional; in short: as §1
Botrytis cinerea [5] = experiment: Antifungal activity against Botrytis cinerea CECT 2100 after 18 hrs by disk diffusion assay; type: functional, organism-based
In short: (§2)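 Botrytis strains were grown on potato agar at 28°. Plates were inoculated with 0.1 ml of 8-h cultures. 6-mm paper disks were impregnated with 100 or 200 µg. Plates were held 1 h at 4° for diffusion, then incubated. Growth-inhibition halo diameter (mm) was read 18 h after incubation.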

Aspergillus niger = experiment: Antifungal activity against Aspergillus niger ATCC 9142 after 18 hrs by disk diffusion assay; type: functional, organism-based
In short: (§3)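 Filamentous fungi were grown on Sabouraud agar with chloramphenicol at 28°. Plates were inoculated with 0.1 ml of 8-h cultures. 6-mm disks bearing 100 or 200 µg were applied. Plates were kept at 4° for 1 h, then incubated. Inhibition halo diameter (mm) was read at 18 h.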

Proteus = experiment: Antibacterial activity against Proteus after 18 hrs by disk diffusion assay; type: functional, organism-based
In short: (§4)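 Gram-negative strains were grown in brain-heart agar and incubated at 37°. BHA plates were inoculated with 0.1 ml of 8-h cultures. 6-mm paper disks carried 100 or 200 µg of compound. Plates stood 1 h at 4° to allow diffusion before incubation. The inhibition halo diameter (mm) was measured after 18 h.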

[6] = test system: Pseudomonas reptilivorous; experiment: Antibacterial activity against Pseudomonas reptilovora after 18 hrs by disk diffusion assay; type: functional, organism-based; in short: as §4
Bacillus licheniformis [7] = experiment: Antibacterial activity against Bacillus licheniformis CECT20 at 100 ug/disk after 18 hrs by disk diffusion assay; type: functional; conditions: read-out: Diameter of inhibition zone; in short: as §1
Botrytis cinerea [8] = experiment: Antifungal activity against Botrytis cinerea CECT 2850 after 18 hrs by disk diffusion assay; type: functional, organism-based; in short: as §2
Pseudomonas fluorescens = experiment: Antibacterial activity against Pseudomonas fluorescens N5 after 18 hrs by disk diffusion assay; type: functional, organism-based; in short: as §4
Niallia circulans [9] = experiment: Antibacterial activity against Bacillus circulans at 200 ug/disk after 18 hrs by disk diffusion assay; type: functional; conditions: read-out: Diameter of inhibition zone; in short: as §1
Saccharomyces cerevisiae [10] = experiment: Antifungal activity against Saccharomyces cerevisiae X-3 after 18 hrs by disk diffusion assay; type: functional, organism-based
In short: (§5)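 Yeast strains were grown in YEPG at 28°. Plates were seeded with 0.1 ml of 8-h-old cultures. 6-mm paper disks were impregnated with 100 or 200 µg. Diffusion ran 1 h at 4°, followed by incubation. Zone of growth inhibition (diameter, mm) was recorded 18 h after incubation.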

Escherichia coli = experiment: Antibacterial activity against Escherichia coli U9 after 18 hrs by disk diffusion assay; type: functional, organism-based; in short: as §4
Bacillus subtilis [11] = experiment: Antibacterial activity against Bacillus subtilis CECT 397 at 100 ug/disk after 18 hrs by disk diffusion assay; type: functional; in short: as §1
Saccharomyces cerevisiae [12] = experiment: Antifungal activity against Saccharomyces cerevisiae S1 after 18 hrs by disk diffusion assay; type: functional, organism-based; in short: as §5
Fusarium fujikuroi = experiment: Antifungal activity against Gibberella fujikuroi IMI 58289 after 18 hrs by disk diffusion assay; type: functional, organism-based; in short: as §3
Alcaligenes faecalis = experiment: Antibacterial activity against Alcaligenes faecalis after 18 hrs by disk diffusion assay; type: functional, organism-based; in short: as §4
Salmonella = experiment: Antibacterial activity against Salmonella after 18 hrs by disk diffusion assay; type: functional, organism-based; in short: as §4
Enterococcus faecalis [13] = experiment: Antibacterial activity against Enterococcus faecalis S-86 at 200 ug/disk after 18 hrs by disk diffusion assay; type: functional; conditions: read-out: Diameter of inhibition zone; in short: as §1
Bacillus subtilis [14] = experiment: Antibacterial activity against Bacillus subtilis CECT 397 at 200 ug/disk after 18 hrs by disk diffusion assay; type: functional; in short: as §1
Saccharomyces cerevisiae [15] = experiment: Antifungal activity against Saccharomyces cerevisiae K-2 after 18 hrs by disk diffusion assay; type: functional, organism-based; in short: as §5
Enterococcus faecalis [16] = experiment: Antibacterial activity against Enterococcus faecalis S-86 at 100 ug/disk after 18 hrs by disk diffusion assay; type: functional; conditions: read-out: Diameter of inhibition zone; in short: as §1
Staphylococcus aureus = experiment: Antibacterial activity against Staphylococcus aureus ATCC 8 at 200 ug/disk after 18 hrs by disk diffusion assay; type: functional; conditions: for zone of inhibition at 200 µg/disc: ATCC 8, 18 h, read-out: Diameter of inhibition zone; in short: as §1
[17] = read-out: Diameter of inhibition zone

## CCCCC[C@H](/C=C\CCCCCCCc1cc(O)cc(O)c1)OC(C)=O
Micrococcus luteus
  zone of inhibition at 200 µg/disc: 7 mm
Niallia circulans [1]
  zone of inhibition at 100 µg/disc: 7 mm
Priestia megaterium [2]
  Activity: inactive
Bacillus licheniformis [3]
  zone of inhibition at 200 µg/disc: 9 mm
Priestia megaterium [4]
  Activity: inactive
Botrytis cinerea [5]
  Activity: inactive
Aspergillus niger
  Activity: inactive
Proteus
  Activity: inactive
[6]
  Activity: inactive
Bacillus licheniformis [7]
  zone of inhibition at 100 µg/disc: 7 mm
Botrytis cinerea [8]
  Activity: inactive
Pseudomonas fluorescens
  Activity: inactive
Niallia circulans [9]
  zone of inhibition at 200 µg/disc: 7 mm
Saccharomyces cerevisiae [10]
  Activity: inactive
Escherichia coli
  Activity: inactive
Bacillus subtilis [11]
  Activity: inactive
Saccharomyces cerevisiae [12]
  Activity: inactive
Fusarium fujikuroi
  Activity: inactive
Alcaligenes faecalis
  Activity: inactive
Salmonella
  Activity: inactive
Enterococcus faecalis [13]
  zone of inhibition at 200 µg/disc: 6 mm
Bacillus subtilis [14]
  Activity: inactive
Saccharomyces cerevisiae [15]
  Activity: inactive
Enterococcus faecalis [16]
  zone of inhibition at 100 µg/disc: 7 mm
Staphylococcus aureus
  Activity: inactive

## CCCCC[C@H](/C=C\CCCCCCCc1cc(O)cc(O)c1C(=O)O)OC(C)=O
Micrococcus luteus
  zone of inhibition at 200 µg/disc: 13 mm
Niallia circulans [1]
  zone of inhibition at 100 µg/disc: 8 mm
Priestia megaterium [2]; [17]
  zone of inhibition at 100 µg/disc: 7 mm
Bacillus licheniformis [3]
  zone of inhibition at 200 µg/disc: 22 mm
Priestia megaterium [4]; [17]
  zone of inhibition at 200 µg/disc: 7 mm
Botrytis cinerea [5]
  Activity: inactive
Aspergillus niger
  Activity: inactive
Proteus
  Activity: inactive
[6]
  Activity: inactive
Bacillus licheniformis [7]
  zone of inhibition at 100 µg/disc: 18 mm
Botrytis cinerea [8]
  Activity: inactive
Pseudomonas fluorescens
  Activity: inactive
Niallia circulans [9]
  zone of inhibition at 200 µg/disc: 9 mm
Saccharomyces cerevisiae [10]
  Activity: inactive
Escherichia coli
  Activity: inactive
Bacillus subtilis [11]; [17]
  zone of inhibition at 100 µg/disc: 7 mm
Saccharomyces cerevisiae [12]
  Activity: inactive
Fusarium fujikuroi
  Activity: inactive
Alcaligenes faecalis
  Activity: inactive
Salmonella
  Activity: inactive
Enterococcus faecalis [13]
  zone of inhibition at 200 µg/disc: 15 mm
Bacillus subtilis [14]; [17]
  zone of inhibition at 200 µg/disc: 8 mm
Saccharomyces cerevisiae [15]
  Activity: inactive
Enterococcus faecalis [16]
  zone of inhibition at 100 µg/disc: 13 mm
Staphylococcus aureus
  zone of inhibition at 200 µg/disc: 7 mm

## CCCCCC/C=C\CCCCCCCc1cc(O)cc(O)c1C(=O)O
Micrococcus luteus
  zone of inhibition at 200 µg/disc: 7 mm
Niallia circulans [1]
  Activity: inactive
Priestia megaterium [2]
  Activity: inactive
Bacillus licheniformis [3]
  zone of inhibition at 200 µg/disc: 15 mm
Priestia megaterium [4]
  Activity: inactive
Botrytis cinerea [5]
  Activity: inactive
Aspergillus niger
  Activity: inactive
Proteus
  Activity: inactive
[6]
  Activity: inactive
Bacillus licheniformis [7]
  zone of inhibition at 100 µg/disc: 15 mm
Botrytis cinerea [8]
  Activity: inactive
Pseudomonas fluorescens
  Activity: inactive
Niallia circulans [9]
  zone of inhibition at 200 µg/disc: 7 mm
Saccharomyces cerevisiae [10]
  Activity: inactive
Escherichia coli
  Activity: inactive
Bacillus subtilis [11]
  Activity: inactive
Saccharomyces cerevisiae [12]
  Activity: inactive
Fusarium fujikuroi
  Activity: inactive
Alcaligenes faecalis
  Activity: inactive
Salmonella
  Activity: inactive
Enterococcus faecalis [13]
  zone of inhibition at 200 µg/disc: 30 mm
Bacillus subtilis [14]
  Activity: inactive
Saccharomyces cerevisiae [15]
  Activity: inactive
Enterococcus faecalis [16]
  zone of inhibition at 100 µg/disc: 16 mm
Staphylococcus aureus
  zone of inhibition at 200 µg/disc: 7 mm
